High-throughput results: PubChem, several laboratories
Shown are actives, neighbours in structure and some others; about 1.8% of the full set was active somewhere.
RanGTP-Impb inh: disruptors of Ran-importin-beta complex formation – biochemical, FRET, CFP-Ran, YFP-importin-beta, homogeneous, primary screen | hit rate 1.1% among 300,000 | cell-free CFP-Ran/YFP-importin-beta FRET ratio | inhibition, % (test concentration not listed);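 active = more than half of the replicate wells show a fall in the fluorescence ratio signal beyond about 16%, limit read from the data, passing the limit was not always enough; inconclusive = exactly half of the replicate wells pass the set limit; inactive = fewer than half of replicates pass the limit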
Hck Nef HTS: blocks Nef-activated human Hck kinase | inhibition, % at 20 µM | Recombinant Hck-YEEI plus Nef, Z-Lyte FRET kinase assay | P08631 | AID 463187 | hit rate 0.68% among 220,000;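 active = Hck-Nef kinase inhibition above about 50%, limit read from the data; inactive = inhibition below that limit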
Runt-CBFb FRET: Runt domain-CBFb interaction inhibition | inhibition, % at 20 µM | Cerulean-Runt/Venus-CBFb FRET ratio 530/480, 1 h | AID 1496 | hit rate 0.46% among 220,000 | Q01196+Q13951;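 active = inhibition over about 50% at 20 µM in the single-dose screen, limit read from the data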
Target sequence (Q01196 whole entry, looked up, the tested form may be a part): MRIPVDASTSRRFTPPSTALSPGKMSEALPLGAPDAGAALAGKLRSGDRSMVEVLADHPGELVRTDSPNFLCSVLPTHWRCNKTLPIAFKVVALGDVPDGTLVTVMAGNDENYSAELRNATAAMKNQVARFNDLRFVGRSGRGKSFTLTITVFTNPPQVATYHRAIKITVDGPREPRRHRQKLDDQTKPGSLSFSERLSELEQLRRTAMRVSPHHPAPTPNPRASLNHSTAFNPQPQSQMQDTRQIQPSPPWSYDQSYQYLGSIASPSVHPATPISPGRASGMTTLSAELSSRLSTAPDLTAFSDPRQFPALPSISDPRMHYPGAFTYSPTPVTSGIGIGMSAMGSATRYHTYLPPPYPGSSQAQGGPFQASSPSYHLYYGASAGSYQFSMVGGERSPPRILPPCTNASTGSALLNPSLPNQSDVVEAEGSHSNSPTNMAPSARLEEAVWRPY
Target sequence (Q13951 whole entry, looked up, the tested form may be a part): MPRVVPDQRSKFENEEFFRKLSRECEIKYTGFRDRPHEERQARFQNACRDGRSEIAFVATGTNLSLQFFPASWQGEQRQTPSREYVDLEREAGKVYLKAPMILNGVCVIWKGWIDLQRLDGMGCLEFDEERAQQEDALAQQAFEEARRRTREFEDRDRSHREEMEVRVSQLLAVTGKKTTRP
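test system = Cerulean-tagged RUNX1 Runt domain (FRET donor) fusion protein | reagent = Venus-CBFb binding partner, 100 nM | incubation = protein complex preformed 1 h, compound exposure 1 h, room temperature, dark | detection = FRET fluorescence | read-out basis = loss of energy transfer signal | controls = 5 µM unlabeled CBFb as full-inhibition high control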
Runt-SMMHC FRET: blocks binding of human RUNX1 Runt domain to CBFb-SMMHC | Cerulean-Runt/Venus-CBFb-SMMHC FRET ratio 530/480, 1 h | AID 1434 | Q01196+Q13951 | inhibition, % at 20 µM | hit rate 0.74% among 220,000;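 active = mean inhibition across duplicate retests at 20 µM reaching about 50%, limit read from the data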;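 also: inhibitors lower the FRET ratio by blocking Runt binding to CBFb-SMMHC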
A number is an active result; - = inactive; ? = inconclusive; . = not tested or not shown.

SMILES	RanGTP-Impb inh	Hck Nef HTS	Runt-CBFb FRET	Runt-SMMHC FRET
COc1ccc(C(C(=O)NCC2CCCO2)N(C(=O)c2snc(C(N)=O)c2N)c2ccccc2C)cc1OC (stereo unspecified)	-	.	.	.
COc1ccc(C(=O)COC(=O)COc2cc(C)cc(C)c2)cc1	-	.	.	.
CCCCN(C)C1=CC2=CC(=C(C#N)C#N)CCC2CC1 (stereo unspecified)	92	-	-	58
CCOCCOC(=O)Cn1cnc2scc(-c3ccc(C)cc3)c2c1=O	-	.	.	.
COc1ccccc1/C=N/Nc1cc(C)nc2ccc(C)cc12	-	.	.	.
COc1cc(C(=O)NCCCNc2nc3cc(C)c(C)cc3cc2C#N)cc(OC)c1OC	50	-	.	-
N#CC1=C(N)Oc2cc(N)ccc2C1c1cccc(F)c1 (stereo unspecified)	38	.	.	.
COc1cccc(-n2cc(C(=O)NCCCOC(C)C)c3ccccc3c2=O)c1	-	.	.	.
CCNC(=O)/C(C#N)=C/c1c(N2CC(C)OC(C)C2)nc2ccccn2c1=O (stereo unspecified)	-	-	104	77
COc1ccc(S(=O)(=O)N2CCOCC2)cc1NC(=O)CSc1nnc(C2CC2)n1N	-	-	-	-
CC(=O)NCCN=Cc1sc2ccccc2c1O	31	-	-	60
O=C(Nc1cc2c(=O)n(-c3ccc(Oc4ccccc4)cc3)ccc2oc1=O)c1ccccc1	?	-	-	62
CCOC(=O)c1sc2nc(-c3ccccc3)ccc2c1N	30.1	-	-	-
CC1CCc2c(sc(Nc3nc4c(F)cccc4s3)c2C(N)=O)C1 (stereo unspecified)	170	-	127	86
CCc1nc2ccc(C(=O)N3CCN(c4ccccc4)CC3)cc2nc1CC	-	.	.	.
CN1OCC(S(=O)(=O)c2ccccc2)C1c1ccccc1 (stereo unspecified)	35	-	-	-
CCOC(=O)C1C(c2ccc(OC)cc2)N(C)OC1(O)C(F)(F)F (stereo unspecified)	22	-	-	-
O=C(Cn1nc(C(F)(F)F)cc1C1CC1)NCc1ccccc1F	-	-	-	-
CC(SCc1ccc(C(=O)O)o1)c1ccc(C(=O)O)o1 (stereo unspecified)	-	.	.	.
O=C(NCCCNC(=O)C(F)(F)C(F)F)C(F)(F)C(F)F	28.6	-	-	-
CCCOc1ccc(/C=N/NC(=O)c2ccc3c(c2)OCO3)c(OCCC)c1	-	.	.	.
O=C(N/N=C/c1ccncc1)c1ccc(NC(=O)c2cccc(Cl)c2)cc1	-	-	.	-
COc1ccccc1C(=O)COC(=O)Cn1nc(C)c([N+](=O)[O-])c1C	-	.	.	.
O=C(O)CCC(=O)N1CCN(c2nc(-c3ccccc3)c3cc(Br)ccc3n2)CC1	28	.	.	.
N=c1c(C(=O)NC2CCCC2)cc2c(=O)n3ccccc3nc2n1CC1CCCO1 (stereo unspecified)	174	.	.	.
SMILES	RanGTP-Impb inh	Hck Nef HTS	Runt-CBFb FRET	Runt-SMMHC FRET
COc1ccc(C2CC(=O)c3ccccc3O2)cc1 (stereo unspecified)	-	-	-	-
CCC1C/C(=C\c2cc(OC)c(OC)cc2OC)C(=O)/C(=C/c2cc(OC)c(OC)cc2OC)C1 (stereo unspecified)	-	.	.	.
Cn1c(=O)c2nc3ccccc3nc2n(C)c1=O	-	-	-	63
CCOC(=O)c1c(NC(=O)c2c(C(=O)O)cccc2[N+](=O)[O-])sc2c1CCCC2	-	.	.	.
CC(C)n1c(=N)c(C(=O)NCCc2ccccc2)cc2c(=O)n3ccccc3nc21	173.9	138.1	-	-
O=C(N/N=C/c1c(O)n(-c2ccc(Cl)cn2)c(=O)c2ccccc12)C1CC1	-	-	-	-
CCCCn1c(NC(C)=O)c(C#N)c2nc3ccccc3nc21	30	-	-	79
N=c1c(C(=O)NCc2ccco2)cc2c(=O)n3ccccc3nc2n1C1CCCC1	135.1	.	.	.
CCC(C)/C=C/C1=CC2=C(Cl)C(=O)C3(C)OC(=O)C(C(=O)C(C)C(C)O)C3C2=CO1 (stereo unspecified)	88	-	-	85
N#CCc1cnc2ccccc2n1	29	-	-	-
Cc1cc(=O)[nH]c(N/N=C/c2cn(CCC#N)nc2-c2ccccc2)n1	-	-	-	-
COc1ccc(-c2cc3nc(C)cc(NCCO)n3n2)cc1	-	-	-	-
CCOc1ccc2nc(NCCNC(=O)c3cc(OC)c(OC)c(OC)c3)c(C#N)cc2c1	113	.	.	.
N#Cc1c(N)n(CCCN2CCOCC2)c2nc3ccccc3nc12	.	-	84	62
COc1ccc(CNC(=O)CCCNS(=O)(=O)c2cccc3nonc23)cc1	63	-	-	-
Cc1ccc2nc3c(cc(C(=O)NCCN4CCOCC4)c(=N)n3CCCN3CCOCC3)c(=O)n2c1	143.3	.	.	.
COc1ccc(NC(=O)CN(CC(=O)Nc2ccc(OC)cc2)C(C)(C)CO)cc1	-	.	.	.
Cc1cc(NCCCO)n2c(nc3ccccc32)c1C#N	55.7	-	-	-
CCCCCn1c(N)c(C#N)c2nc3ccccc3nc21	44	-	85	63
COCCn1c(SCC(=O)Nc2sc(C)c(C)c2C#N)nnc1-c1ccc(OC)cc1	-	-	-	-
CCN1/C(=C2/SC(=S)N(NC(C)=O)C2=O)Sc2ccc(OC)cc21	34.4	.	.	.
CCOc1ccc(C2N(c3ccc(F)cc3)C(=O)C3CCCN32)cc1OC (stereo unspecified)	21	-	-	-
Cc1ccc2nc3c(cc(C(=O)NCc4ccco4)c(=N)n3Cc3ccco3)c(=O)n2c1	89.0	-	.	.
CN(CC(=O)Oc1ccc(-c2nnco2)cc1)S(=O)(=O)c1ccc(F)cc1	-	.	.	.
Cc1cccn2c(=O)c3cc(C#N)c(=N)n(CCCN4CCOCC4)c3nc12	184	-	.	.
SMILES	RanGTP-Impb inh	Hck Nef HTS	Runt-CBFb FRET	Runt-SMMHC FRET
Cc1c(-c2cccc(Cl)c2)nc2ccccc2c1C(=O)OC/C(O)=C(\C#N)c1nc2ccccc2[nH]1	-	-	-	54
COc1ccc(/C=C/C(=O)NCc2cn(C)nc2C)cc1COc1ccc(Cl)cc1Br	-	-	-	-
O=c1nccc(Nc2ccccc2)[nH]1	-	-	-	-
Cc1onc(-c2ccccc2)c1C(=O)NC(=S)NNC(=O)c1cc(-c2ccc(F)cc2)n[nH]1	-	-	-	-
Cc1ccc2cc3c(NC(=O)c4ccco4)nn(CC(C)C)c3nc2c1	39.4	-	-	-
O=C1OC(c2ccc(Cl)cc2)/C(=C(/O)c2ccccc2)C1=O (stereo unspecified)	-	-	-	-
Cc1ccc2nc3c(cc(C#N)c(=N)n3CCCN3CCOCC3)c(=O)n2c1	.	-	.	.
O=C(CN1CCCCCC1)Nc1cccc([N+](=O)[O-])c1	-	-	-	-
CCN1CCC2(CC1)C(C#N)=C(N)Oc1c2sc2nc(C)cc(C)c12	28	-	-	-
O=C(CN1C(=O)c2ccccc2S1(=O)=O)N1CCc2ccccc2C1	-	-	-	-
Cc1ccc(C(=O)CSc2ncnc3ccccc23)o1	.	-	-	78
Cc1ccc(/C=C\c2nccc3c2[nH]c2ccccc23)cc1	-	59.2	-	-
O=C(CNC(=O)c1ccco1)OCC(=O)c1ccc(Br)cc1	-	.	.	.
COCCn1nnnc1SCC(=O)c1ccccc1	-	-	84	-
CCCCCCc1cc2cc(S(=O)(=O)c3ccc(F)c(Cl)c3)c(=O)oc2cc1O	130.1	55.3	-	63.2
COc1cccc(C(=O)Nc2ccc3nc(N4CCN(c5ncccn5)CC4)cc(C)c3c2)c1OC	.	-	-	-
N#Cc1c(-c2ccccc2)nc(-c2cccnc2)[nH]c1=O	-	.	.	.
O=C(CCSc1nc(-c2ccco2)cc(C(F)(F)F)n1)Nc1ccc2c(c1)OCO2	-	-	-	-
CCn1nc(NC(=O)c2ccccc2)c2cc3cccc(C)c3nc21	69	-	62	86
CC(C)n1cnc2c(Nc3ccc(F)c(Cl)c3)nc(NCCO)nc21	-	.	.	.
